Screens (PubChem BioAssay)
Sampled rows, rich in hits. Any-hit rate of the full collection: about 3%.
5HT1E antag – blocks the human 5-HT1E serotonin receptor; P28566; CHO 5-HT1E Ga15 NFAT-bla reporter, FRET, antagonist; inhibition, % at 6 µM; actives 0.99% (n = 65,000); AID 571;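 active means inhibition above a set limit, the mean inhibition across every tested compound plus 3 SD, cut at about 29% in these data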;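 further: signal is the 460 over 535 nm emission ratio of beta-lactamase substrate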
Target sequence (P28566 whole entry, looked up): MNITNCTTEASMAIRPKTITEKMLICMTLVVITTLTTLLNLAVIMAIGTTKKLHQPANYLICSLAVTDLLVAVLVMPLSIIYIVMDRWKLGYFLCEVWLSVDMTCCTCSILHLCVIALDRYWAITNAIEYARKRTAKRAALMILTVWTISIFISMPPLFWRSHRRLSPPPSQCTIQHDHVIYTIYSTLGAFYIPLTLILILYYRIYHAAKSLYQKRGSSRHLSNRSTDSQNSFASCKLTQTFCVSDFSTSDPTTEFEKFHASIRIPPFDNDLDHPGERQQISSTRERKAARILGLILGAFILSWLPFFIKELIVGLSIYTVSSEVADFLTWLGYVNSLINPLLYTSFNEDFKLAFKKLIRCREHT
S1P1 ag pot – agonists and agonism potentiators of human S1P1 receptor | P21453 | S1P1 CRE-bla cells, forskolin, beta-lactamase FRET, potentiator mode; S1P1 agonist co-added at EC20, 2 nM; 100% = saturating reference agonist, 0% = basal | activation, % at 9.5 µM | actives 0.57% (n = 56,000);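 active means activation above a cutoff set at the mean activation of all tested compounds plus 3 SD, cut at about 54% in these data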;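 further: forskolin at 4 µM as EC80 and the EC20 agonist is SEW2871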
S1P3 ag – activates the human S1P3 receptor. Q99500. S1P3 NFAT-BLA reporter cells, agonism, FRET ratio; relative to 1 µM S1P, basal subtracted. activation, % at 4.5 µM. actives 0.1% (n = 60,000);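 active means activation above the screen-wide mean plus 3 SD, cut at about 4.5% in these data, passing the limit was not always enough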
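material = human S1P3 NFAT-BLA reporter CHO cells | schedule = 4 h compound at 37 °C, 2 h substrate at RT | measured by = fluorescent BLA substrate, ex 405 nm, em 460/535 nm ratio | controls = 1 µM S1P reference | replication = primary once, confirmation triplicate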
5HT1E ag – agonists of human 5-HT1E serotonin receptor; P28566; CHO 5-HT1E Ga15 NFAT-bla reporter, FRET; 0% DMSO wells, 100% control agonist wells; activation, % at 6 µM; actives 0.69% (n = 65,000);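 active means activation above a set limit, the screen-wide mean activation plus 3 SD, cut at about 8.5% in these data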
HTR1A agonist – activates the human 5-HT1a serotonin receptor; P08908; CHO 5-HT1a Ga15 NFAT-bla reporter, FRET ratio; 0% basal, 100% maximal reference agonist; activation, % at 10 µM; actives 0.56% (n = 65,000); AID 567;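 active means activation above the screen-wide mean activation plus 3 SD, cut at about 19% in these data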
5HT1a antag – antagonists of human 5-HT1a serotonin receptor | actives 0.68% (n = 62,000) | CHO 5-HT1a Ga15 NFAT-bla reporter, antagonist mode | P08908 | inhibition, % at 10 µM | AID 612;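 active means inhibition above the mean of all tested compounds plus 3 SD, cut at about 43% in these data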;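 further: receptor stimulated by 5-CT agonist at 100 nM near EC80; beta-lactamase reporter measured by ratiometric fluorescence of a cleavable substrate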
A number is an active result; n = inactive; x = not tested or not shown.

SMILES	5HT1E antag	S1P1 ag pot	S1P3 ag	5HT1E ag	HTR1A agonist	5HT1a antag
O=S(=O)(NC1CC1)c1ccc(S(=O)(=O)N2CCCC3(CCCCC3)C2)cc1	29	n	n	n	n	n
CC(C)c1nnc(NC(=O)CCC(=O)NCc2ccc3c(c2)OCO3)s1	n	n	n	n	n	n
COc1ccc(CC(=O)Nc2c3c(nn2-c2cccc(C)c2C)CS(=O)C3)cc1 (centres undefined)	n	n	n	19	n	n
COc1ccc(N2CCCn3c2nc2c3c(=O)n(Cc3ccccc3F)c(=O)n2C)c(OC)c1	n	n	n	n	n	n
CCOC(=O)CCNC(=O)CNC(=O)OCc1ccccc1	n	n	n	n	n	n
CCc1ccc(-c2nc(-c3ccncc3)no2)cc1	n	76	n	n	n	n
CCc1cccc(CC)c1N(COC)C(=O)Cn1c(C(C)O)nc2ccccc21 (centres undefined)	n	n	n	n	n	n
COc1cc2c(cc1OC)-c1cc(NC3CCCCCCC3)nc(=O)n1CC2	52.0	n	n	n	n	n
Cc1nnc(SCC(=O)N2CCN(S(=O)(=O)c3ccc(Cl)cc3)CC2)n(N)c1=O	n	n	n	24	n	n
CC1=C(C(=O)OCc2ccc3c(c2)OCO3)C(c2ccc(Cl)cc2)NC(=O)N1 (centres undefined)	43	113	n	n	n	50
CCOc1ccc(C)cc1S(=O)(=O)NC1CCCCC1	n	n	n	n	n	n
Cc1nn(Cc2ccc(Cl)cc2)c(C)c1NC(=O)c1cc(-c2ccco2)on1	n	n	n	n	n	n
c1coc(CNc2ncnc3c2oc2ccccc23)c1	n	n	n	n	n	n
Nc1nnc(-c2ccccc2)c(-c2ccccc2)n1	n	n	n	n	n	n
CCc1c(C)sc(NC(=O)c2cc(C)on2)c1C#N	n	n	n	n	n	n
CCN(CC)c1ccc2cc(-c3nc4ccccc4[nH]3)c(=O)oc2c1	49.2	n	n	n	n	n
Cc1noc(C)c1CSc1nc2ccccc2c(=O)n1-c1ccc(F)cc1F	n	n	n	n	n	46
CCOC(=O)COc1cccc2c(=O)n(CC(=O)NCc3ccc4c(c3)OCO4)ccc12	47	n	n	n	n	n
CCOC(=O)N1CCN(c2nnnn2-c2ccccc2)CC1	n	x	n	n	n	n
COCCNS(=O)(=O)c1ccc(SC)cc1	n	x	n	n	n	n
N#CCSc1nc2cc(C(=O)N3CCC(C(N)=O)CC3)ccc2c2nc3ccccc3n12	53	n	n	n	n	n
CCOC(=O)C1CCN(c2ncnc3c2cnn3-c2ccc(Cl)cc2)CC1	n	n	n	n	n	x
COC(=O)c1ccccc1NC(=O)NCc1ccc2c(c1)OCO2	31	n	n	n	n	n
COc1ccc(CCNC(=O)C2CCN(Cc3nc(-c4cccc(Cl)c4)oc3C)CC2)cc1OC	n	n	n	n	n	n
CN=Cc1sc2ccccc2c1O	n	n	n	n	n	n
SMILES	5HT1E antag	S1P1 ag pot	S1P3 ag	5HT1E ag	HTR1A agonist	5HT1a antag
CCOC(=O)c1nnn(-c2nonc2N)c1CSc1ccc(C)cc1	n	n	n	n	n	n
FC(F)(F)c1ccc(N2CCN(c3cc(-c4ccccc4)nc4ncnn34)CC2)nc1	n	108	n	n	n	n
CCOC(=O)c1[nH]c(C)c(C(=O)OCCN2C(=O)c3ccccc3C2=O)c1C	37.4	n	n	n	n	n
O=C(c1ccccc1)c1nc[nH]c1C(=O)Nc1ccccc1	n	n	n	n	n	n
COc1ccc(-c2cc(=O)n(-c3nc4ccccc4[nH]3)[nH]2)cc1	n	n	n	n	n	n
c1ccc2nc3c(nc2c1)c1ccccc1n3CCN1CCOCC1	n	n	n	n	n	n
O=S(=O)(NCCOCC(F)(F)C(F)F)c1ccc2oc3ccccc3c2c1	n	n	n	n	n	n
Cc1sc2ncnc(SCC(=O)c3cccs3)c2c1C	n	n	n	n	n	n
CCn1c(SCC(=O)NCC2CCCO2)nc2c(c1=O)SC(C)C2 (centres undefined)	n	n	n	n	19	n
O=C(Nc1ccc(N2CCOCC2)cc1)Nc1ccc2nc(-c3ccco3)c(-c3ccco3)nc2c1	67	x	n	n	n	n
Brc1ccc2ncnc(Nc3ccc(N4CCOCC4)cc3)c2c1	n	61	n	n	n	n
O=C(CSc1nc2ccccc2[nH]1)NCCN1CCCCC1	n	n	n	n	n	n
COc1ccccc1N1CCN(CCNC(=O)Nc2cccc(C)c2C)CC1	n	n	n	n	41	n
C=CCn1c2ccccc2c2nnc(SCCCn3c(=O)[nH]c4ccccc43)nc21	n	x	x	n	n	48
O=C(CC1Oc2ccccc2NC1=O)NCc1ccccc1 (centres undefined)	n	n	n	n	n	n
Cc1ccc(-c2noc(CCC(=O)N3CCCc4ccccc43)n2)cc1	n	n	n	n	n	n
O=C(Cc1c(C(=O)O)[nH]c2ccc(Cl)cc12)Nc1ccc2c(c1)OCCO2	n	n	n	n	n	n
O=C(O)CN1C(=O)Nc2ccc(Br)cc2C1c1ccccc1 (centres undefined)	32	x	x	n	n	n
O=C(NCc1cccnc1)c1c(F)c(F)c(F)c(F)c1F	n	n	n	n	n	n
CCOc1ccccc1C(=O)N1CCN(c2cccc(Cl)c2)CC1	69.8	n	n	n	n	69.7
COC(=O)c1ccc(-n2c(C)cc(/C=N/n3cnnc3)c2C)cc1	n	n	n	19	n	n
CC1=C(C(=O)OCc2ccc3c(c2)OCO3)C(c2ccc(F)cc2)NC(=O)N1 (centres undefined)	29	94	n	n	n	n
O=C(CN1C(=O)c2ccccc2S1(=O)=O)N1CCN(Cc2ccc3c(c2)OCO3)CC1	n	n	n	n	n	n
CC(NC(=O)Nc1nnc(C(F)(F)F)s1)N1C(=O)C2C3C=CC(C3)C2C1=O (centres undefined)	n	n	n	n	n	n
CC12CCC(c3c(C(=O)Nc4nccs4)nn(-c4ccccc4)c31)C2(C)C (centres undefined)	n	n	n	n	n	n
SMILES	5HT1E antag	S1P1 ag pot	S1P3 ag	5HT1E ag	HTR1A agonist	5HT1a antag
Cc1nn(-c2ccc(F)cc2)c2nc(N)c(C#N)c(-c3cccs3)c12	36	n	n	n	n	n
COc1ccccc1/C=C/CN1CCOCC1	n	x	n	n	n	n
CSc1nc2[nH]c3c(c2c2nncn12)CC(C)(C)OC3	n	n	n	n	n	x
CC(C)(C)C1CCC2(CC1)C(C#N)=C(SCC(=O)Nc1ccccc1)NC(=O)C2C#N (centres undefined)	n	79	n	n	n	x
COc1cccc(C2=NOC(C(=O)NCc3ccc(F)cc3)C2)c1 (centres undefined)	n	n	n	n	n	n
COc1ccc(C(=O)N2CCN(c3cccc(Cl)c3)CC2)c(OC)c1	n	x	n	n	n	n
COc1cc(C2=NOC(C(=O)NCc3ccc(F)cc3)C2)cc(OC)c1OC (centres undefined)	70	n	n	n	n	56
COc1ccc(CN2CCN(c3ccccn3)CC2)c(OC)c1	n	n	n	10.8	n	n
COc1cc2c(cc1OC)-c1cc(NC3CC3)nc(=O)n1CC2	n	n	n	n	n	n
